In ChEMBL document CHEMBL4680189, “Immunosuppressive properties of amino acid and peptide derivatives of mycophenolic acid” (Eur J Med Chem, 2020):
Activity calls are given as the source filed them. The rule behind the calls is not given here. Where a SMILES comes first, the peptide text is derived from it. [ ]: non-standard residue; d: D form. The star is where a group is joined. Mycophenolyl = COc1c(C)c2c(c(O)c1C/C=C(\C)CCC(=O)*)C(=O)OC2; Arg(NO2) = N=C(NCCC[C@H](N)C(=O)O)N[N+](=O)[O-]

Assays:
Jurkat [1] = test: Immunosuppression-mediated cytotoxicity against human Jurkat T cells assessed as reduction in cell viability incubated for 48 hrs by MTT assay; assay type: cell-based
Summary of the method: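 Jurkat cells in RPMI-1640 with 10% FBS and P/S, 50×10^3 cells/well, exposed in triplicate to serial dilutions from 1 mg/mL (DMSO/medium) for 48 h at 37 °C, 5% CO2. MTT (5 mg/ml) then added for 3 h. Formazan dissolved in 0.4 N HCl–isopropanol, absorbance read at 570 nm. IC50 from curve fitting; viability at 1 mg/mL used where IC50 could not be reached.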

[2] = Immunosuppression-mediated cytotoxicity against anti-CD3/anti-CD28-stimulated human PBMC cells assessed as reduction in cell viability incubated for 72 hrs by MTT assay; assay type: cell-based
Summary of the method: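 PBMC from buffy coats of healthy donors, isolated on a Ficoll gradient with erythrocyte lysis. Plated at 50×10^3 cells/well with anti-CD3/anti-CD28, serial compound dilutions, in triplicate. Incubated 72 h, 37 °C, 5% CO2. MTT added for 3 h, formazan dissolved in acidified isopropanol (0.4 N HCl), A570 read. Three donors averaged; IC50 from curve fit.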

Jurkat [3] = test: Immunosuppression-mediated antiproliferative activity against human Jurkat T cells assessed as inhibition of cell growth incubated for 48 hrs by VPD450 staining based flow cytometry; assay type: functional
Summary of the method: (§1)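 Cells stained with VPD450 (2 μL of 1 mM dye per 10-30×10^6 cells in 1 mL PBS, 15 min, 37 °C), washed. PBMC: 50×10^3 cells/well with anti-CD3/anti-CD28, serial compound dilutions, 72 h. Jurkat: 50×10^3 cells/well, 48 h. 37 °C, 5% CO2, triplicate. Dye dilution by flow cytometry; EC50 from curve fit.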

[4] = Immunosuppression-mediated antiproliferative activity against anti-CD3/anti-CD28-stimulated human PBMC cells assessed as inhibition of cell growth incubated for 72 hrs by VPD450 staining based flow cytometry; assay type: functional; summary of the method: as §1
[5] = Selectivity index, ratio of IC50 for cytotoxicity against human Jurkat T cells by MTT assay to EC50 for antiproliferative activity against human Jurkat T cells by VPD450 staining based flow cytometry
Summary of the method: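 Jurkat IC50 from the 48 h MTT assay (50×10^3 cells/well, triplicate) divided by Jurkat EC50. […] Cells treated 48 h with serial dilutions, then dye dilution read by flow cytometry and fitted.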

[6] = Selectivity index, ratio of IC50 for cytotoxicity against human PBMC by MTT assay to EC50 for antiproliferative activity against human PBMC by VPD450 staining based flow cytometry
Summary of the method: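 Ratio of the MTT cytotoxicity IC50 (72 h, stimulated PBMC) to the VPD450 antiproliferative EC50 (72 h, stimulated PBMC), both from fitted concentration-response curves.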

PBMC = test: Immunosuppression-mediated antiproliferative activity against anti-CD3/anti-CD28-stimulated human PBMC cells assessed as inhibition of cell growth incubated for 72 hrs in presence of GMP by VPD450 staining based flow cytometry; assay type: functional
Summary of the method: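 VPD450-stained PBMC, 50×10^3 cells/well, anti-CD3/anti-CD28 stimulation, serial compound dilutions plus GMP at 50 μM in the well. Incubated 72 h at 37 °C, 5% CO2, in triplicate. Proliferation read by flow cytometry as dye dilution and expressed relative to controls.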

[7] = Stability in human Jurkat T cells assessed as compound remaining at EC50 concentration after 5 days by HPLC-MS analysis; assay type: ADME, cell-based; details: time 5 day, read-out: Stabilty
Summary of the method: (§2)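 Compounds incubated at their EC50 concentrations with Jurkat cells for 5 days, sampled daily. Amount measured by HPLC-MS: C18 column at 40 °C, 0.4 mL/min, 0.1% HCOOH water to ACN/MeOH gradient, UV 254 nm, ESI-MS. Peak area on day 1 taken as 100%.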

Jurkat [8] = test: Immunosuppression-mediated antiproliferative activity against human Jurkat T cells assessed as inhibition of cell growth at 1 mg/ml incubated for 48 hrs by VPD450 staining based flow cytometry relative to control; assay type: functional; parameters: scale not given: the % may be the effect or the level left
Summary of the method: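 Jurkat cells stained with VPD450 (2 μL of 1 mM dye per 10-30×10^6 cells, 15 min, 37 °C) and plated at 50×10^3 cells/well. Compound added at the top concentration, 1 mg/mL (1 mg dissolved in 20 μL DMSO, made up to 1 mL with medium). 48 h at 37 °C, 5% CO2, in triplicate. Read by flow cytometry; […].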

[9] = Stability in human Jurkat T cells assessed as compound remaining at EC50 concentration after 3 days by HPLC-MS analysis; assay type: ADME, cell-based; details: time 3 day, read-out: Stabilty; summary of the method: as §2
Jurkat [10] = test: Immunosuppression-mediated cytotoxicity against human Jurkat T cells assessed as reduction in cell viability at 1 mg/ml incubated for 48 hrs by MTT assay relative to control; assay type: cell-based
Summary of the method: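 Jurkat cells (RPMI-1640, 10% FBS) plated at 50×10^3 cells/well and exposed to 1 mg/mL compound (1 mg in 20 μL DMSO, made up to 1 mL with medium). 48 h at 37 °C, 5% CO2, in triplicate. MTT (5 mg/mL stock) for 3 h, acidified isopropanol, A570. Viability calculated at that concentration.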

[11] = Immunosuppression-mediated cytotoxicity against anti-CD3/anti-CD28-stimulated human PBMC cells assessed as reduction in cell viability at 1 mg/ml incubated for 72 hrs by MTT assay relative to control; assay type: cell-based
Summary of the method: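 Anti-CD3/anti-CD28-stimulated PBMC, 50×10^3 cells/well, exposed to compound at the highest concentration, 1 mg/mL, for 72 h at 37 °C, 5% CO2, in triplicate. MTT for 3 h, acidified isopropanol, A570. Viability calculated at that concentration; three donors averaged.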

remaining at 120 h [7] [%]	SMILES	IC50 (Jurkat [1]) [µM]	IC50 [2] [µM]	EC50 (Jurkat [3]) [µM]	EC50 [4] [µM]	Ratio IC50/EC50 [5]	Ratio IC50/EC50 [6]	Activity (PBMC)	Activity (Jurkat [8]) [%]	remaining at 72 h [9] [%]	Activity (Jurkat [10]) [%]	Activity [11] [%]
> 40	COC(=O)[C@@H](NC(=O)CC/C(C)=C/Cc1c(O)c2c(c(C)c1OC)COC2=O)[C@@H](C)O	17	57	10	10	1.8	5.7	inactive	–	–	–	–
–	COC(=O)[C@H](CCCNC(=N)N[N+](=O)[O-])NC(=O)[C@@H]1CCCN1C(=O)[C@H](CCCCNC(=O)[C@H](C)N)NC(=O)[C@@H](NC(=O)CC/C(C)=C/Cc1c(O)c2c(c(C)c1OC)COC2=O)[C@@H](C)O (Mycophenolyl-TK(Ala)P[Arg(NO2)]-OMe)	1000	560	–	259	–	2.2	–	55.31	50	–	–
–	COC(=O)[C@H](CCCNC(=N)N[N+](=O)[O-])NC(=O)[C@@H]1CCCN1C(=O)[C@H](CCCCNC(=O)[C@@H](N)C(C)C)NC(=O)[C@@H](NC(=O)CC/C(C)=C/Cc1c(O)c2c(c(C)c1OC)COC2=O)[C@@H](C)O (Mycophenolyl-TK(Val)P[Arg(NO2)]-OMe)	–	–	–	432	–	–	inactive	55.1	–	66.56	56.81
–	COC(=O)[C@H](CCCNC(=N)N[N+](=O)[O-])NC(=O)[C@@H]1CCCN1C(=O)[C@H](CCCCN)NC(=O)[C@@H](NC(=O)CC/C(C)=C/Cc1c(O)c2c(c(C)c1OC)COC2=O)[C@@H](C)O (Mycophenolyl-TKP[Arg(NO2)]-OMe)	–	–	–	130	–	–	–	60.78	–	85.82	99.09
–	CC[C@H](C)[C@H](N)C(=O)NCCCC[C@H](NC(=O)[C@@H]1CCCN1C(=O)[C@H](CCCNC(=N)N[N+](=O)[O-])NC(=O)CC/C(C)=C/Cc1c(O)c2c(c(C)c1OC)COC2=O)C(=O)N[C@H](C(=O)OC)[C@@H](C)O (Mycophenolyl-[Arg(NO2)]PK(Ile)T-OMe)	–	533	–	152	–	3.5	–	52.77	–	52.48	–
–	COC(=O)[C@@H](NC(=O)[C@H](CCCCNC(=O)[C@@H](N)CC(C)C)NC(=O)[C@@H]1CCCN1C(=O)[C@H](CCCNC(=N)N[N+](=O)[O-])NC(=O)CC/C(C)=C/Cc1c(O)c2c(c(C)c1OC)COC2=O)[C@@H](C)O (Mycophenolyl-[Arg(NO2)]PK(Leu)T-OMe)	–	519	–	161	–	3.2	–	63.04	–	61.34	–
–	COC(=O)[C@@H](NC(=O)[C@H](CCCCN)NC(=O)[C@@H]1CCCN1C(=O)[C@H](CCCNC(=N)N[N+](=O)[O-])NC(=O)CC/C(C)=C/Cc1c(O)c2c(c(C)c1OC)COC2=O)[C@@H](C)O (Mycophenolyl-[Arg(NO2)]PKT-OMe)	971	634	664	35.4	1.5	18	inactive	–	50	–	–
